Screening results from PubChem BioAssay.
HTRA1 inh = HTRA1 (human) protease inhibition; Q92743; recombinant HTRA1, FP-rhodamine activity-based probe, fluorescence polarization; inhibition, % at 5.96 µM; 340,000 tested, 0.5% active; in the data active = inhibition above about 36%;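 note: 0% = enzyme with DMSO and 100% = wells lacking enzyme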
ABHD4 inh = inhibits mouse alpha/beta hydrolase domain 4; Q8VD66; purified mABHD4, FP-Rh probe fluorescence polarization; inhibition, % at 8.92 µM; 370,000 tested, 0.54% active;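 active = inhibition exceeding the mean over every tested compound plus 3 SD, cut at about 30% in these data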;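 note: 0% = plate median of compound wells and 100% = S159A mutant with DMSO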
Target sequence (Q8VD66 whole entry, looked up, the tested form may be a part): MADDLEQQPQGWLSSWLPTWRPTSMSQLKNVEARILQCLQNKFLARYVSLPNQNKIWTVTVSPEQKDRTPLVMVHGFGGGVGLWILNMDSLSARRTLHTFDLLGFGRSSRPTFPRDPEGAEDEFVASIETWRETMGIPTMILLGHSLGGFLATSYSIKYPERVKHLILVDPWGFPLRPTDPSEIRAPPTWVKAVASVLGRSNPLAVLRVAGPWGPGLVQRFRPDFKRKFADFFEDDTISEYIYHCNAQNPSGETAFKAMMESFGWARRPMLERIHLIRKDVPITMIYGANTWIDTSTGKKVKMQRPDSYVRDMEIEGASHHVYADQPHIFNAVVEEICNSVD
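Test system: mABHD4 protein; Read-out basis: % inhibition; Incubation: 45 min + 60 min at 25 °C; Repeats: single replicate; Technique: fluorescence polarization with parallel and perpendicular emission, 525/598 nm; Compound: 8.92 µM, single dose; Benchmarks: full inhibition S159A mutant plus DMSO, zero as sample-well median.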
rCAG RNA binder = molecules binding r(CAG) RNA repeats; r(CAG) RNA repeat, TO-PRO-1 dye displacement fluorescence; 370,000 tested, 1.3% active; AID 651821; inhibition, % at 3 µM;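 active = inhibition above the plate cutoff, the mean of all test compounds on that plate plus 3 SD, cut at about 35% in these data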;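 note: 0% = DMSO alone and 100% = 100 µM mitoxantrone as full dye displacement; higher means more dye released from RNA so lower well fluorescence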
SIAE inh = blocks human sialic acid acetylesterase. Q9HAT2. SIAE FP-Rh probe binding, fluorescence polarization. inhibition, % at 9.66 µM. 370,000 tested, 0.69% active. AID 1053197;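 active = inhibition above a cutoff: mean of compounds within the control limits plus 3 SD of those, cut at about 17% in these data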;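 note: 0% = plate median of compound wells and 100% = probe without SIAE protein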
PRMT1 FP inh = inhibitors of human PRMT1 | 370,000 tested, 1.3% active | AID 652257 | Q99873 | inhibition, % at 2.79 µM | recombinant PRMT1, activity-based probe fluorescence polarization;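 active = inhibition above about 21% made by adding two undisclosed values, limit read from the data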
TCR-CD3 inh = blocks the human TCR-CD3 interaction | TAMRA-labeled TCR probe fluorescence, biochemical | inhibition, % at 9.4 µM | 360,000 tested, 0.37% active; in the data active = inhibition above about 19%;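 note: recombinant mutant TCR 2C K166C tagged with TAMRA read by polarization; 0% = receptor in buffer alone and 100% = receptor with positive control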
The depositor's hits bear a star. This is a sample that favours compounds with a hit; in the whole collection about 3.5% have one here.

Screening CC(C)(C)OC(=O)c1c(N)n(Cc2ccco2)c2nc3ccccc3nc12 returned HTRA1 inh -10.4, ABHD4 inh 3.1, rCAG RNA binder 16.4, SIAE inh -9.1, PRMT1 FP inh 21.2* and TCR-CD3 inh -5.5.
Screening Cn1c(O)c(C=Nc2cccc(C(F)(F)F)c2)c(=O)n(C)c1=O returned HTRA1 inh 0.7, ABHD4 inh -5.3, rCAG RNA binder -2.8, SIAE inh -3.7, PRMT1 FP inh 22.1* and TCR-CD3 inh 3.0.
Screening N#Cc1ccc2nc(-c3ccc(CN4CCC(n5nnc6ccccc65)CC4)cc3)c(-c3ccccc3)nc2c1 returned ABHD4 inh 0.3, rCAG RNA binder 9.1, SIAE inh -6.5, PRMT1 FP inh 2.2 and TCR-CD3 inh 0.2.
`O=C1c2ccccc2-c2cc3ccccc3cc21` gave HTRA1 inh -24.4, ABHD4 inh 4.5, rCAG RNA binder 13.4, SIAE inh -11.9, PRMT1 FP inh 8.9 and TCR-CD3 inh 6.9.
For O=C(c1ccc2c(c1)OCO2)C1CCCN(Cc2ccc(F)c(F)c2)C1 (stereo unspecified) the results were HTRA1 inh -6.2, ABHD4 inh -7.8, rCAG RNA binder -7.9, SIAE inh 0.9, PRMT1 FP inh -0.8 and TCR-CD3 inh 6.8.
For COc1ccc2c(c1OC)C(=O)OC2c1c(O)n(C2CCCCC2)c(=O)[nH]c1=O (stereo unspecified) the results were HTRA1 inh -0.8, ABHD4 inh -6.1, rCAG RNA binder 11.5, SIAE inh 4.4, PRMT1 FP inh 23.4* and TCR-CD3 inh -6.7.
Screening COc1cc(CCN)c(OC)cc1C returned ABHD4 inh -0.1, rCAG RNA binder 0.4, SIAE inh 2.3, PRMT1 FP inh -0.9 and TCR-CD3 inh 2.2.
Screening C[C@H](NC(=O)OCc1ccccc1)[P+](=O)O returned ABHD4 inh 3.4, rCAG RNA binder 2.8, SIAE inh 6.6 and PRMT1 FP inh 0.1.
`CCC(=NCCO)c1c(O)n(C2CCCCC2)c(=O)[nH]c1=O` gave HTRA1 inh -1.1, ABHD4 inh -2.7, rCAG RNA binder -1.9, SIAE inh 0.1, PRMT1 FP inh -1.6 and TCR-CD3 inh 7.1.
`Cc1ccc(N2C(=O)NC(=O)/C(=C/C=C/c3ccco3)C2=O)cc1` gave HTRA1 inh 0.1, ABHD4 inh -8.4, rCAG RNA binder 29.0, SIAE inh -26.2, PRMT1 FP inh 24.0* and TCR-CD3 inh -3.9.
`C[C@H]1CN([C@@H](C)CO)C(=O)CCCn2cc(nn2)CO[C@@H]1CN(C)C(=O)Oc1cccc2ccccc12` gave ABHD4 inh -2.2, rCAG RNA binder 2.0, SIAE inh -1.3, PRMT1 FP inh -0.9 and TCR-CD3 inh 6.0.
C=CCCC(NC(=O)OCc1ccccc1)P(=O)(Oc1ccccc1)Oc1ccccc1 (stereo unspecified) was read as ABHD4 inh -8.1, SIAE inh -1.6 and PRMT1 FP inh 3.4.
O=C(NCCN1CCC2(CC1)C(=O)NCN2c1ccccc1)c1cccc(F)c1 was read as ABHD4 inh -0.8, rCAG RNA binder 2.0, SIAE inh 0.8, PRMT1 FP inh 0.2 and TCR-CD3 inh 9.9.
For COC(=O)C1C(c2ccc(I)cc2)CC2CCC1N2C (stereo unspecified) the results were ABHD4 inh 2.6, rCAG RNA binder 4.3, SIAE inh 1.2, PRMT1 FP inh -2.1 and TCR-CD3 inh -4.0.
`COc1ccc2c3c([nH]c2c1)C(C)NCC3` (stereo unspecified) gave HTRA1 inh 18.4, ABHD4 inh 10.3, rCAG RNA binder 14.3, SIAE inh 6.5, PRMT1 FP inh -3.2 and TCR-CD3 inh 24.7*.
For O=c1[nH]c(=S)n(-c2ccc(Br)cc2)c(O)c1C=Nc1ccc(N2CCOCC2)cc1 the results were HTRA1 inh 22.1, ABHD4 inh 22.1, rCAG RNA binder 10.0, SIAE inh 6.5, PRMT1 FP inh 3.7 and TCR-CD3 inh 4.1.
`CCN1C(=O)NC(=O)/C(=C\c2ccc(N3CCOCC3)cc2OC)C1=O` gave ABHD4 inh 2.0, rCAG RNA binder -1.8, SIAE inh -78.0, PRMT1 FP inh 21.2* and TCR-CD3 inh -22.1.
`COC(=O)[C@@]1(O)c2c(oc3cccc(O)c3c2=O)C=C[C@H]1O` gave ABHD4 inh -0.1, rCAG RNA binder 2.0, SIAE inh -1.5 and PRMT1 FP inh 5.0.
For CCN(CC)c1ccc(/C=C2\C(=O)NC(=O)N(Cc3ccco3)C2=O)cc1 the results were HTRA1 inh -39.8, ABHD4 inh -65.0, rCAG RNA binder 24.5, SIAE inh -84.5, PRMT1 FP inh 22.3* and TCR-CD3 inh -78.4.
For Fc1cccc(-c2ccc3c(c2)CN(C(=S)NCCc2ccccc2)Cc2cnnn2-3)c1 the results were ABHD4 inh -7.6, rCAG RNA binder 13.5, SIAE inh -43.1, PRMT1 FP inh 1.4 and TCR-CD3 inh 0.4.
`CN1C(=O)N(C)C(=O)C2(Sc3ccccc3C2=O)C1=O` gave HTRA1 inh 8.6, ABHD4 inh 14.6, rCAG RNA binder -0.9, SIAE inh 5.5, PRMT1 FP inh 27.1* and TCR-CD3 inh 6.4.
For O=c1[nH]c(=O)n(CCC2=CCCCC2)c(O)c1/C=N/Nc1ccccc1 the results were HTRA1 inh -4.0, ABHD4 inh 7.0, rCAG RNA binder 16.4, SIAE inh 4.6, PRMT1 FP inh 21.9* and TCR-CD3 inh -1.7.
Screening CCOc1ccc(N2C(=O)/C(=C/c3ccco3)C(=O)NC2=S)cc1 returned HTRA1 inh 53.9*.
For CCN(CC)P(=S)(c1c(C)nc2ccccn12)c1c(C)nc2ccccn12 the results were HTRA1 inh -7.5, ABHD4 inh 6.2, rCAG RNA binder -7.7, SIAE inh 9.1, PRMT1 FP inh 23.6* and TCR-CD3 inh -5.4.
COC(=O)C1=C(c2c(C)noc2C)C[C@@H]2CC[C@H]1N2C(=O)NCCCOC(C)C was read as HTRA1 inh -0.7, ABHD4 inh -3.3, rCAG RNA binder -5.0, SIAE inh 31.1*, PRMT1 FP inh -0.7 and TCR-CD3 inh 1.5.
CCOC(=O)COc1ccc(/C=C2\C(=O)NC(=S)N(c3ccc(OC)cc3)C2=O)cc1OC was read as HTRA1 inh 0.7, ABHD4 inh 8.4, rCAG RNA binder 23.9, SIAE inh -2.6, PRMT1 FP inh 22.6* and TCR-CD3 inh -3.8.
O=c1[nH]c(=O)n(CCC2=CCCCC2)c(O)c1/C=N/N1CCOCC1 was read as HTRA1 inh 1.0, ABHD4 inh -19.2, rCAG RNA binder -2.6, SIAE inh -3.9, PRMT1 FP inh -1.8 and TCR-CD3 inh -4.2.
NP(=O)(OCCCc1ccccc1)c1ccccc1 (stereo unspecified) was read as HTRA1 inh -1.1, ABHD4 inh 10.2, rCAG RNA binder -2.7, SIAE inh -3.3, PRMT1 FP inh 0.3 and TCR-CD3 inh -3.1.
For O=C(O)c1ccc2c(c1)C1C(Cl)C(Sc3ccccc3[N+](=O)[O-])CC1C(c1cccc([N+](=O)[O-])c1)N2 (stereo unspecified) the results were HTRA1 inh 81.1*.
